Key:
Mus musculus [1] = assay: Glucose lowering effect in GPR120 knock out mouse assessed as plasma glucose AUC at 10 mg/kg administered 30 mins prior to glucose challenge measured up to 90 mins post dose by ipGTT (reference value: 7319 mg/dL.min); format: functional, organism-based; parameters: time < 1.5 hr, dose 10 mg/kg
Summary of the method: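 Intraperitoneal glucose tolerance test in GPR120 knockout mice at 10 mg/kg. Wild-type mice were run in parallel, and glucose lowering was compared with vehicle-treated animals.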

Mus musculus [2] = assay: Antiobesity activity in diet-induced obesity C57Bl6/J mouse model assessed as basal glucose level in plasma at 30 mg/kg qd for 15 days measured on day 15 post 6 hrs fasting (reference value: 187 +/- 24 mg/dL); format: functional
Rattus norvegicus = species: Rattus norvegicus; assay: Displacement of [35S]TBPS from rat GABA-gated chloride channel at 10 uM after 120 mins by scintillation counting method
[3] = Volume of distribution at steady state in mouse at 1.15 mg/kg, iv by LC-MS/MS analysis; format: ADME, organism-based; conditions: in vivo, read-out: Vdss
[4] = Half life in rat at 10 mg/kg, po by LC-MS/MS analysis; format: ADME, organism-based; conditions: in vivo
Cavia porcellus [5] = assay: Cardiotoxicity in guinea pig assessed as effect on heart rate at 22.4 mg/kg; format: toxicity, organism-based; conditions: in vivo
[6] = Clearance in rat at 2 mg/kg, iv by LC-MS/MS analysis; format: ADME, organism-based; conditions: in vivo
Cavia porcellus [7] = assay: Cardiotoxicity in guinea pig assessed as effect on QT interval at 22.4 mg/kg; format: toxicity, organism-based; conditions: in vivo
[8] = Half life in dog at 5 mg/kg, po by LC-MS/MS analysis; format: ADME, organism-based, Canis lupus familiaris; conditions: in vivo
Mus musculus [9] = assay: Antiobesity activity in diet-induced obesity C57Bl6/J mouse model assessed as change in plasma glucose level at 10 mg/kg qd for 15 days measured on day 15 post 6 hrs fasting; format: functional
[10] = target: 5-hydroxytryptamine receptor 2B (Homo sapiens) (UniProt P41595); assay: Displacement of [125I](+/-)DOI from recombinant human 5-HT2B at 10 uM after 60 mins by scintillation counting method relative to control
[11] = Clearance in dog at 1 mg/kg, iv by LC-MS/MS analysis; format: ADME, organism-based, Canis lupus familiaris; conditions: in vivo
[12] = target: T1, Free fatty acid receptor 4 (Rattus norvegicus, UniProt Q2AC31); assay: Agonist activity at recombinant rat GPR120 expressed in HEK293 cells; format: functional, cell-based
T1 sequence (Q2AC31 whole entry): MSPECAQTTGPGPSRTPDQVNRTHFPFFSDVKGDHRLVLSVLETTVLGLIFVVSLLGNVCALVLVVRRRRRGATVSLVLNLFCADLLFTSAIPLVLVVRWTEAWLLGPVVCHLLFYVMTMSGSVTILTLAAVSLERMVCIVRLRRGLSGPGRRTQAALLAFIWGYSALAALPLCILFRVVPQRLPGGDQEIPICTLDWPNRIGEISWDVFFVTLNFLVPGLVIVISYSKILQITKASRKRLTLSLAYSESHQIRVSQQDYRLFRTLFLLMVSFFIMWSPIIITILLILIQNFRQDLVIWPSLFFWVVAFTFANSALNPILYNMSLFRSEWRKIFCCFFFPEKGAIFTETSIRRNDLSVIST

[13] = Protein binding in mouse plasma; format: ADME, cell-free; conditions: read-out: PPB (converted)
[14] = Volume of distribution at steady state in rat at 2 mg/kg, iv by LC-MS/MS analysis; format: ADME, organism-based; conditions: in vivo, read-out: Vdss
Mus musculus [15] = assay: Antidiabetic activity in diet-induced obese C57Bl/6 mouse model assessed as plasma glucose AUC at 10 mg/kg administered 30 mins prior to glucose challenge measured up to 90 mins post dose by ipGTT (reference value: 10113 mg/dL.min); format: functional, organism-based; parameters: time < 1.5 hr, dose 10 mg/kg
Summary of the method: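 Intraperitoneal glucose tolerance test with 10 mg/kg dosing, run in GPR120 knockout mice and in wild-type mice.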

Homo sapiens = species: Homo sapiens; assay: Selectivity ratio of EC50 for human GPR40 to EC50 for recombinant human GPR120 expressed in HEK293 cells; format: cell-based
Mus musculus [16] = assay: Antiobesity activity in diet-induced obesity C57Bl6/J mouse model assessed as basal insulin level in plasma at 10 mg/kg bid for 15 days measured on day 15 post 6 hrs fasting (reference value: 16959 +/- 4943 pg/ml); format: functional
Cavia porcellus [17] = assay: Cardiotoxicity in guinea pig assessed as effect on PQ interval at 22.4 mg/kg; format: toxicity, organism-based; conditions: in vivo
Mus musculus [18] = assay: Antiobesity activity in diet-induced obesity C57Bl6/J mouse model assessed as change in plasma glucose level at 10 mg/kg bid for 15 days measured on day 15 post 6 hrs fasting; format: functional
[19] = Half life in rat liver microsomes; format: ADME, microsome
[20] = AUClast in dog at 5 mg/kg, po by LC-MS/MS analysis; format: ADME, organism-based, Canis lupus familiaris; parameters: dose 5 mg/kg, route oral, time 0 - last; conditions: in vivo
Mus musculus [21] = assay: Antidiabetic activity in diet-induced obese C57Bl/6 mouse model assessed as change in plasma glucose AUC at 0.1 mg/kg, po administered 30 mins prior to glucose challenge measured up to 90 mins post dose by OGTT; format: functional
Summary of the method: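 Diet-induced obese mice dosed orally at 0.1–3.0 mg/kg 30 min before an oral glucose load (time 0). Glucose followed from 30 min pre-glucose to 90 min post-glucose. Saxagliptin 1 mg/kg was the positive control.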

Cavia porcellus [22] = assay: Cardiotoxicity in guinea pig assessed as effect on QTcB interval at 22.4 mg/kg; format: toxicity, organism-based; conditions: in vivo
Cytochrome P450 1A2 = target: T2, Cytochrome P450 1A2 (Homo sapiens, UniProt P05177); assay: Inhibition of CYP1A2 (unknown origin); format: ADME
T2 sequence (P05177 whole entry): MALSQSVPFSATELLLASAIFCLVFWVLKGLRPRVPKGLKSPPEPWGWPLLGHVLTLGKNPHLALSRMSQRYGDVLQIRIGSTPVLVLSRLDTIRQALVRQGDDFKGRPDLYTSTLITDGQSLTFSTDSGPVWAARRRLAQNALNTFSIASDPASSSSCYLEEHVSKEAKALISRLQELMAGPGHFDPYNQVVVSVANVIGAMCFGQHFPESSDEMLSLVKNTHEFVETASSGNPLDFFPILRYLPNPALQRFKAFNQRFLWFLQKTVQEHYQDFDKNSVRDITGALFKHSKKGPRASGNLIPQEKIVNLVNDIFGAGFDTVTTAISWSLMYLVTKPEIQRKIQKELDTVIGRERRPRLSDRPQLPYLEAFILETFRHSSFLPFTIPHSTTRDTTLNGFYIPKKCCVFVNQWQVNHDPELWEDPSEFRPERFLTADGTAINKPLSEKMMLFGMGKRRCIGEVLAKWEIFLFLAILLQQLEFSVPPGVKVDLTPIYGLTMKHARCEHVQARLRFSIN

[23] = Volume of distribution at steady state in dog at 1 mg/kg, iv by LC-MS/MS analysis; format: ADME, organism-based, Canis lupus familiaris; conditions: in vivo, read-out: Vdss
Mus musculus [24] = assay: Oral bioavailability in mouse at 14.6 mg/kg by LC-MS/MS analysis; format: ADME, organism-based; conditions: in vivo
Cavia porcellus [25] = assay: Cardiotoxicity in guinea pig assessed as effect on QRS interval at 22.4 mg/kg; format: toxicity, organism-based; conditions: in vivo
Mus musculus [26] = assay: Antiobesity activity in diet-induced obesity C57Bl6/J mouse model assessed as final glucose level in plasma at 30 mg/kg qd for 15 days measured on day 15 post 6 hrs fasting (reference value: 184 +/- 30 mg/dL); format: functional

Sequence of 5-hydroxytryptamine receptor 2B (Homo sapiens) (P41595 whole entry): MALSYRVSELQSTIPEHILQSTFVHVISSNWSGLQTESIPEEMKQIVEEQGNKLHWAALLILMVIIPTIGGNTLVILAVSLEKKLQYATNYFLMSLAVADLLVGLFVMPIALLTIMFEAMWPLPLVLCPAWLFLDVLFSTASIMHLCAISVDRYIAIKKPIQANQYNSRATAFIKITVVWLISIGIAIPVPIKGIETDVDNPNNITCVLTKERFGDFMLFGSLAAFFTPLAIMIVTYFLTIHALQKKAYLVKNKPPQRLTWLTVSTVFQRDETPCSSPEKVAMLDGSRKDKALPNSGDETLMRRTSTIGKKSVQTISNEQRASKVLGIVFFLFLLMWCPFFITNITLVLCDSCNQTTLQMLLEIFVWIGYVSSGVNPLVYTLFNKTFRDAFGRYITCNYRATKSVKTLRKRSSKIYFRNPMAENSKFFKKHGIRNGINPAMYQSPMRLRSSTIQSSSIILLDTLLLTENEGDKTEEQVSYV

inhibition (Rattus norvegicus): 66%
Vd [3]: 1.14 L/kg
half-life [4]: 2.87 h
clearance [6]: 3.2 mL/min/kg
half-life [8]: 4.37 h
inhibition [10]: 62%
clearance [11]: 2.45 mL/min/kg
EC50 [12]: 713 nM
fraction unbound [13]: 0.0037
Vd [14]: 0.42 L/kg
half-life [19]: 2.2 h
AUC(0-t) [20]: 47900 ng·h/mL
INH (Cytochrome P450 1A2): > 10 µM
Vd [23]: 0.52 L/kg
F (Mus musculus [24]): 166%
SMILES: O=C(O)CCc1cc(F)c(OCc2c(C(F)(F)F)ccn2-c2ccc(Cl)cc2)c(F)c1
AUC (Mus musculus [1]): 7430 mg/dL·min
Activity (Mus musculus [2]): 201 mg/dL
Activity (Cavia porcellus [5]): Non-Toxic
Activity (Cavia porcellus [7]): Non-Toxic
Activity (Mus musculus [9]): -23.7 mg/dL
AUC (Mus musculus [15]): 4920 mg/dL·min
Ratio EC50 (Homo sapiens): 42
Activity (Mus musculus [16]): 16966 pg/mL
Activity (Cavia porcellus [17]): Non-Toxic
Activity (Mus musculus [18]): -16.4 mg/dL
Activity (Mus musculus [21]): 8%
Activity (Cavia porcellus [22]): Non-Toxic
Activity (Cavia porcellus [25]): Non-Toxic
Activity (Mus musculus [26]): 151 mg/dL

— ChEMBL document CHEMBL4184291, “Discovery of N-arylpyrroles as agonists of GPR120 for the treatment of type II diabetes” (Bioorg Med Chem Lett, 2018)
